TRPC6 inh: inhibitors of mouse TRPC6 channel; Q61143; HEK293-TRPC6, membrane potential dye, ACh-evoked depolarization; active compounds read low; B-score at 10 µM; hit rate 1.1% among 310,000; AID 2553;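 active means B-score under library mean minus 3 SD, initial fluorescence not abnormally high, positive integrated signal ratio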;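 further: B-score derived from integrated fluorescence ratio over the kinetic read; more negative B-score means stronger inhibition of depolarization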
TRPC4 agonist: activators of mouse TRPC4 channel | Q9QUQ5 | B-score at 10 µM | AID 2237 | HEK293 TRPC4beta/mu-opioid, Fluo4 calcium fluorescence; active compounds read high | hit rate 0.49% among 310,000;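 active means B-score above 5 SD of library B-scores, and initial fluorescence ratio not above library mean plus 5 SD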;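 further: positive B-score marks a calcium rise read as TRPC4 activation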
Target sequence (Q9QUQ5 whole entry, looked up): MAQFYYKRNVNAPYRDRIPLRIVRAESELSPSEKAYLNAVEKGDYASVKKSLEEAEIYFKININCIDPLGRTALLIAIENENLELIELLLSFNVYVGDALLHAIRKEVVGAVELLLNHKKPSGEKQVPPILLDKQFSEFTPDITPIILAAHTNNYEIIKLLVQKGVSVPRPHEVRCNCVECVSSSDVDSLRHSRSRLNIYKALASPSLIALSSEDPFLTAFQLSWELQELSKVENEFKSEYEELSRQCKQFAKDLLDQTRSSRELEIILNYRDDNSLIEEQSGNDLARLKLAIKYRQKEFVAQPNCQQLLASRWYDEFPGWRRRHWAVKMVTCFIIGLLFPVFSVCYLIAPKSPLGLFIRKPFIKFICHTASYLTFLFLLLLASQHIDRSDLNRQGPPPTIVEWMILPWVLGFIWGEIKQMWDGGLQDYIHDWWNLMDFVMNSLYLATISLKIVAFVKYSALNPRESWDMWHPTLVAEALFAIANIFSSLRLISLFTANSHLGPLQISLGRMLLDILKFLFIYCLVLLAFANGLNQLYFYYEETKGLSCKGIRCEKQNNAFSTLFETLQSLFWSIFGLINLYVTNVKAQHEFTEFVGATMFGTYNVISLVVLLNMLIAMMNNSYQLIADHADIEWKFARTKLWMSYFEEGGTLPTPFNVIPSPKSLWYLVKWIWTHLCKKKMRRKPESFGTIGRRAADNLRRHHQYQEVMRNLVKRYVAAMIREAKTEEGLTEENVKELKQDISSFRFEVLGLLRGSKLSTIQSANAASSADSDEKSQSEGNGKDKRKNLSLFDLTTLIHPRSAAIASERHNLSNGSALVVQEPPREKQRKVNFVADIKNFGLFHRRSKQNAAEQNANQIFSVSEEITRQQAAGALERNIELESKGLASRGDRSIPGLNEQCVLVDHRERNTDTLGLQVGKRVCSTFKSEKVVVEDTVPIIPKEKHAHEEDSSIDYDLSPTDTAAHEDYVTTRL
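System: HEK293 cells stably co-expressing mouse TRPC4beta and mu-opioid receptor; Schedule: Fluo4 dye loading 45 min at room temperature, 110 s recording; Detection: Fluo4 fluorescence, kinetic; Evaluation: B-scored integrated calcium fluorescence ratio; Controls: buffer (low) and maximal DAMGO (high).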
TRPC4 block: inhibitors of mouse TRPC4 channel | hit rate 0.39% among 300,000 | Q9QUQ5 | B-score at 10 µM | HEK293 TRPC4beta/mu-opioid, DAMGO-evoked Fluo4 calcium flux; active compounds read low;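 active means B-score over 3 SD under the library average, no early fluorescence shift, positive overall ratio signal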
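test system = HEK293 cells with stable TRPC4beta plus mu-opioid receptor expression | detection = Fluo4 Ca2+ flux fluorescence | read-out = integrated fluorescence ratio relative to baseline, converted to per-well B score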
TRPC4 PAM: allosteric potentiators of mouse TRPC4 channel | Q9QUQ5 | HEK293 TRPC4beta/mu-opioid, DAMGO EC20, Fluo-4 Ca2+ flux; active compounds read high | B-score at 10 µM | hit rate 0.42% among 310,000 | AID 2227;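 active means B-score of calcium response area above 5 SD of library B-scores, with initial fluorescence ratio within 5 SD of library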;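 further: B-score of integrated fluorescence ratio over time as area under calcium response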
TRPC6 activator: activates the mouse TRPC6 cation channel. Q61143. HEK293-TRPC6 membrane potential dye fluorescence; active compounds read high. B-score at 10 µM. hit rate 0.13% among 310,000. AID 2550;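 active means B-score of the integrated fluorescence ratio above library mean plus 3 SD, and starting fluorescence ratio within library mean plus 5 SD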;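 further: higher score means more depolarization so channel activation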
TRPC4 sel inh 2: second selectivity test of TRPC6 inhibitors: effect on mouse TRPC4 | shares compounds with TRPC6 inh | HEK293 TRPC4/MOR, membrane potential dye fluorescence; channel activated by saturating DAMGO dose | inhibition, % at 10 µM | hit rate 42% among 920 | AID 2776;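 active means compounds whose fluorescence signal differed from control wells by over 3 SD, either direction, in both duplicate plates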
TRPC4 spec: selectivity of TRPC6 inhibitors: effect on mouse TRPC4; shares compounds with TRPC6 inh; HEK293 TRPC4/mu-opioid, membrane potential fluorescence; activity change, negative = inhibition, % at 10 µM; hit rate 61% among 920; AID 2777;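 active means rise or fall in signal beyond 3 SD of buffer-only wells in both replicate plates, either sign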;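 further: integrated kinetic ratio of fluorescence range over baseline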
HEK293 MPD ctr 2-1: parental HEK293 nonspecific activity of TRPC6 inhibitors, second screen; shares compounds with TRPC6 inh; parental HEK293 membrane potential dye fluorescence; maximal acetylcholine challenge after compound addition; signal change vs control, % at 10 µM; hit rate 31% among 920;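 active means membrane potential signal moving either way by over 3 SD of the maximum-effect control, in both duplicate plates, meaning non-specific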
HEK293 MPD ctr-1: parental HEK293 nonspecific activity of TRPC6 inhibitors | membrane potential signal change, % at 10 µM | parental HEK293 membrane potential dye fluorescence | hit rate 60% among 920 | shares compounds with TRPC6 inh | AID 2780;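 active means membrane potential signal shifting up or down by more than 3 SD of buffer-only wells, on both duplicate plates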
HEK293 MPD ctr-2: parental HEK293 nonspecific activity of TRPC6 modulators; shares compounds with TRPC6 inh; membrane potential dye fluorescence; membrane potential signal change, % at 10 µM; hit rate 51% among 2,400;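 active means membrane potential signal moves up or down beyond 5 SD from buffer-only wells, on both duplicate plates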
HEK293 MPD ctr 2-2: second check of TRPC6 modulator effects in parental HEK293 cells; shares compounds with TRPC6 inh; membrane potential dye fluorescence; after compound, maximal acetylcholine stimulation; inhibition, % at 10 µM; hit rate 14% among 2,400; AID 488926;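 active means membrane potential signal drops by more than 5 SD from the mean control signal, in both duplicate plates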;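 further: plate controls were acetylcholine ECmax control wells for no effect and buffer only wells for full effect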
TRPC4 ctr mod: tests whether TRPC6 modulators also affect mouse TRPC4; shares compounds with TRPC6 inh; HEK293 TRPC4/mu-opioid, membrane potential fluorescence; percent change from control (negative = decrease, positive = increase), % at 10 µM; hit rate 69% among 2,400; AID 488927;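 active means membrane potential signal moved up or down beyond 5 SD of buffer control wells, in both duplicate plates, actives on both sides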;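 further: plate controls were assay buffer wells for no effect and DAMGO maximal-effect wells for full effect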
TRPC4 ctr inh 2: second check of whether TRPC6 modulators also affect mouse TRPC4 | HEK293 TRPC4/mu-opioid, membrane potential dye fluorescence; stimulated with maximal-effect DAMGO | shares compounds with TRPC6 inh | hit rate 55% among 2,400 | inhibition, % at 10 µM | AID 488928;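 active means drop in membrane potential signal beyond 5 SD of the control wells in both duplicate plates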;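 further: TRPC4 counter screen for TRPC6 hits run under conditions tuned for TRPC6 not TRPC4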
TRPC6 inh conf: confirmation of mouse TRPC6 inhibitors; shares compounds with TRPC6 inh; HEK293-TRPC6, membrane potential dye, ACh-evoked depolarization; inhibition, % at 10 µM; hit rate 43% among 3,300;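 active means fluorescence ratio falls more than 5 SD below the full-stimulation control mean, in both duplicate runs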;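 further: integrated fluorescence ratio of peak minus minimum over baseline after agonist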
TRPC6 act confirm: confirmation of mouse TRPC6 activators; shares compounds with TRPC6 inh; HEK293-TRPC6 membrane potential dye fluorescence, FDSS; activation, % at 10 µM; hit rate 11% among 2,800;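 active means ratio signal rise beyond 5 SD above unstimulated control wells' mean, seen in both duplicate runs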;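 further: plate controls were buffer EC0 wells for no effect and acetylcholine ECmax response for full effect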
An asterisk follows results filed as active; i = inactive; . = no result given; + = active, no number. Rows were chosen to be rich in hits. Some 2.3% of all compounds tested hit in one or more screens of this group.

SMILES	TRPC6 inh	TRPC4 agonist	TRPC4 block	TRPC4 PAM	TRPC6 activator	HEK293 MPD ctr-2	HEK293 MPD ctr 2-2	TRPC4 ctr mod	TRPC4 ctr inh 2	TRPC6 inh conf	TRPC6 act confirm	others
CC(O)(C#CCN1CCCCCC1)c1ccccc1 (configuration not stated)	i	i	i	i	i	.	.	.	.	.	.
CC(=O)Nc1ccc(N2CCC(C)CC2)c([N+](=O)[O-])c1	i	i	i	i	i	.	.	.	.	.	.
COc1cccc(CN2CCC(n3nccc3NC(=O)CCOc3ccccc3)CC2)c1	i	i	i	i	i	.	.	.	.	.	.
Cc1cc(NCCCN(C)C)n2c(nc3ccccc32)c1C#N	i	i	i	i	i	.	.	.	.	.	.
Cc1cc(C)c2nc(C)cc(Nc3ccc(C(=O)NCCO)cc3)c2c1	-10.4*	i	i	i	i	.	.	.	.	56.2%*	i	TRPC4 sel inh 2=i;TRPC4 spec=-19.9%*;HEK293 MPD ctr 2-1=-46.5%*;HEK293 MPD ctr-1=-307.5%*
CCOC(=O)c1c(-c2ccccc2)nnn1-c1nc(OCC)nc(N2CCCCC2)n1	i	i	i	i	15.8*	354.5%*	i	91.0%*	i	i	176.5%*
Cc1ccccc1C(=O)N1CCN(c2ccc([N+](=O)[O-])c(N3CCOCC3)c2)CC1	-5.37*	i	i	i	i	i	i	i	i	i	i
CCOC(=O)c1c(C)n(C)c2ccc(OC)c(NC(=O)CN3CCN(Cc4ccccc4)CC3)c12	-5.66*	i	i	i	i	i	i	8.5%*	39.0%*	i	i
CCCCCCCn1ccc(=N)cc1	i	i	i	i	i	.	.	.	.	.	.
Cn1nc(C(C)(C)C)cc1C(=O)Nc1nc2c(s1)C(=O)CC(C)(C)C2	-5.03*	i	i	i	i	i	i	i	i	i	.
COCCCNc1cc(C)nc2ccccc12	-7.39*	i	-6*	i	i	-264.5%*	i	-49.5%*	63.0%*	i	i
CCOC(=O)CC1COCCN1C(=O)c1ccc2oc(Cc3ccccc3)nc2c1 (configuration not stated)	i	i	i	i	i	.	.	.	.	.	.
CC(C)(C)c1ccc(OCC(=O)O/N=C(\N)c2ccncc2)cc1	i	i	i	i	i	.	.	.	.	.	.
CN1CCC(=C2c3ccccc3C=Cc3ccccc32)CC1	-5.55*	i	i	i	i	150.5%*	76.5%*	23.0%*	54.5%*	75.0%*	.
Cc1ccc(NC(=O)CSc2nc3ccccc3c(=O)n2CCCC(=O)N2CCCC2)cc1	i	i	i	i	i	.	.	.	.	.	.
COc1ccc(-c2nc3cccc(C)n3c2NCC2CCCO2)cc1O (configuration not stated)	-6.05*	i	i	i	i	-231.5%*	i	-41.5%*	46.5%*	45.0%*	i
CCOC(=O)N1CCN(Cc2nc(-c3ccc(OC)cc3)no2)CC1	i	i	i	i	i	.	.	.	.	.	.
Cc1cccn2c(=O)c3cc(C(N)=S)c(=N)n(CCCOC(C)C)c3nc12	-7.27*	i	i	i	i	.	.	.	.	i	i	TRPC4 sel inh 2=i;TRPC4 spec=-19.2%*;HEK293 MPD ctr 2-1=i;HEK293 MPD ctr-1=-408.5%*
CC1CCN(S(=O)(=O)c2cnc(Cl)c(Br)c2)CC1	-5.34*	i	i	i	i	i	i	i	i	68.0%*	.
N=c1c(C(=O)NCCN2CCOCC2)cc2c(=O)n3ccccc3nc2n1CCCN1CCOCC1	-7.57*	i	i	i	i	.	.	.	.	77.0%*	i	TRPC4 sel inh 2=69.5%*;TRPC4 spec=3.7%*;HEK293 MPD ctr 2-1=-287.5%*;HEK293 MPD ctr-1=5.5%*
Cc1ccccc1-c1nc(-c2ccc(NC(=O)c3cccs3)cc2)no1	-7.11*	i	i	i	i	.	.	.	.	i	i	TRPC4 sel inh 2=i;TRPC4 spec=i;HEK293 MPD ctr 2-1=i;HEK293 MPD ctr-1=i
COC(=O)CC1=NN(c2nc3ccccc3s2)C(=O)/C1=C/N(C)C	i	i	i	i	i	.	.	.	.	.	.
Cc1ccc2cc3c(N)[nH]nc3nc2c1	i	i	i	i	i	.	.	.	.	.	.
Cc1ccc(NC(=O)COC(=O)C(NS(=O)(=O)c2ccc(Cl)cc2)C(C)O)cc1 (configuration not stated)	i	i	i	i	i	.	.	.	.	.	.
CCN(CC)CCSc1nnc2c3cc(C)ccc3n(Cc3ccccc3)c2n1	-7.12*	i	i	i	i	.	.	.	.	i	i	TRPC4 sel inh 2=27.0%*;TRPC4 spec=13.9%*;HEK293 MPD ctr 2-1=i;HEK293 MPD ctr-1=-213.0%*
CC1CCN(C(=O)CN(Cc2ccccc2)S(C)(=O)=O)CC1	i	i	i	i	i	.	.	.	.	.	.
CC1CCCCN1CCCNC(=O)C1CCCN(c2ncnc3c2nc2n3CCCCC2)C1 (configuration not stated)	i	i	i	i	i	.	.	.	.	.	.
O=C1N/C(=N\S(=O)(=O)Cc2ccccc2)S/C1=C/c1cc([N+](=O)[O-])ccc1O	i	i	i	i	12.7*	177.0%*	i	33.0%*	i	i	121.5%*
O=C(Cc1ccccc1)NNC(=O)c1ccc(Br)o1	i	i	i	i	i	.	.	.	.	.	.
CC(C)CN1CCN(C(=O)CCc2nnc(Cc3c[nH]c4ccccc34)o2)[C@@H](C)C1=O	i	i	i	i	i	.	.	.	.	.	.

Screening data as filed in PubChem.
